Measured values pooled from the literature.
Protocols differ between the studies behind these lines.
Target: Interleukin-1 receptor-associated kinase 4 (IRAK4, Homo sapiens, UniProt Q9NWZ3)
Sequence (Q9NWZ3 1-460, as in one of the studies): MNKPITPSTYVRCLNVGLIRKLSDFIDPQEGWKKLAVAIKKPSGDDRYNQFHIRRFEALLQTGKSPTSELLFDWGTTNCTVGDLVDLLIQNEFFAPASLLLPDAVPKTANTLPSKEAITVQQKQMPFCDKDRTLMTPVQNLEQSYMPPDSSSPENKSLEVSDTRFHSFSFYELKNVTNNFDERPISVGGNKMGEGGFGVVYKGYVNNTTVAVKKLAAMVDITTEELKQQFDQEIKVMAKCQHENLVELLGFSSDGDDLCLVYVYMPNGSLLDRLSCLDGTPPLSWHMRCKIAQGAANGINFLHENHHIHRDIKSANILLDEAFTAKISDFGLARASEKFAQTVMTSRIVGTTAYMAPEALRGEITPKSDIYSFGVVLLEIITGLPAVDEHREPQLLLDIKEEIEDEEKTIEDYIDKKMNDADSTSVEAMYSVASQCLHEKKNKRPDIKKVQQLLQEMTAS

| Compound | assay | conditions | quantity | result |
| --- | --- | --- | --- | --- |
| CC/C(=N\NC(=O)NCc1cccc(O)c1)c1ccc(O)c(C)c1O | enzyme activity, inhibitor | 0.1 µM | inhibition | -0.4% |
| C[C@@]1(Cc2ccc(C#N)cc2)C(=O)N(c2cc(Cl)cc(Cl)c2)c2ncc(C(=O)NC3(c4nc(C5CCC5)no4)CC3)n21 | cell-free assay, competition with immobilised ligand | 1 µM | remaining binding | 100% |
| CS(=O)(=O)Nc1cccc(-c2csc(NC(=O)CSc3nc4nccnc4c(=O)n3CCc3ccccc3)n2)c1 | enzyme activity, inhibitor | 10 µM | inhibition | 7% |
| CC(C)(C)c1nc2c(s1)c1nc(N)ncc1c1ccc(NS(=O)(=O)c3c(F)cccc3F)c(F)c12 | enzyme activity, inhibitor, radiometric | 1 µM | remaining activity | 90% |
| CN(C)C1CCN(CC#Cc2nn(C3CCCC3)c3nc(NCc4ccccc4)ncc23)C1 (centres unmarked) | enzyme activity, inhibitor, FRET | 1 µM | inhibition | 3% |
| Nc1ncnc2occ(-c3ccc(NC(=O)Nc4cc(C(F)(F)F)ccc4F)cc3)c12 | cell-free assay, inhibitor | 20 µM | remaining signal | 46% |
| CCCS(=O)(=O)Nc1ccc(F)c(C(=O)c2c[nH]c3ncc(-c4ccc(Cl)cc4)cc23)c1F | enzyme activity, inhibitor | 1 µM | inhibition | < 10% |
| c1ccc(N2CCN(Cc3nc4ccccc4[nH]3)CC2)nc1 | binding, competition with immobilised ligand | 1 µM | remaining binding | 100% |
| COc1cc(Nc2cnc(C#N)c(O[C@H](C)CN(C)C)n2)ncc1-c1cnn(C)c1 | enzyme activity, inhibitor, radiometric | 10 µM | remaining activity | 25% |
| CCc1ccccc1C(=O)Nc1n[nH]c2c(C)c(F)c(C3C(C#N)=C(C)N(C)C(C)=C3C#N)cc12 | cell-free assay, competition with immobilised ligand | 1 µM | remaining binding | 100% |
| CCN(CC)CCNC(=O)c1c(C)[nH]c(/C=C2\C(=O)Nc3ccc(F)cc32)c1C | enzyme activity, inhibitor | 10 µM | inhibition | 89% |
| N#CC1(c2ccccn2)CCN(Cc2cc(C(=O)N3CCCC3)c(=O)n3ccccc23)CC1 | cell-free assay, competition with immobilised ligand | 1 µM | remaining binding | 100% |
| COc1cc2ncnc(Nc3ccc(Oc4ccccc4)c(C)c3C)c2cc1OC | enzyme activity, inhibitor | 1 µM | inhibition | -4% |
| O=C(Nc1cnn(-c2csc(C(=O)NC3COC3)c2)c1)Nc1c(F)cccc1Cl | enzyme activity, inhibitor | 5 µM | remaining activity | 97.8% |
| Cc1ccc(Nc2nccc(N(C)c3ccc4c(C)n(C)nc4c3)n2)cc1S(N)(=O)=O | enzyme activity, inhibitor | 0.5 µM | remaining activity | 98.4% |
| CNCc1ccccc1-c1csc([C@@H](C)Nc2nc(C)nc3cc(OC)c(OC)cc23)c1 | cell-free assay, competition with immobilised ligand | 1 µM | remaining binding | 76% |
| COc1cc(Cl)c(C(=O)N[C@@H](CN[C@H]2CC[C@@H](N)CC2)Cc2ccc(C#N)cc2)cc1-c1ccc(CN[C@H](C)c2ccc(C)cc2)o1 | enzyme activity, inhibitor | 1 µM | remaining activity | 89% |
| FC(F)(F)Oc1cccc(-c2cnc3ccc(-c4ccncc4)nn23)c1 | enzyme activity, inhibitor, radiometric | 5 µM | activity vs control | 10% |
| Cc1ccc(NC(=O)c2ccc(C)c(C(F)(F)F)c2)cc1C#Cc1nn(C2CCC(O)CC2)c2ncnc(N)c12 (centres unmarked) | cell-free assay | 10 µM | remaining signal | 101% |
| Cn1c(=O)n(-c2ccc(C(C)(C)C#N)cc2)c2c3cc(-c4cnc5ccccc5c4)ccc3ncc21 | enzyme activity, inhibitor | 10 µM | remaining activity | 78% |
| COc1cc2c(Nc3ccc(Br)cc3F)ncnc2cc1OCC1CCN(C)CC1 | cell-free assay | 0.5 µM | remaining signal | 35.3% |
| Cc1cc(C)c(-n2ccn3nc(-c4cccnc4)cc23)cc1NC(=O)c1cc(C#N)cc(S(F)(F)(F)(F)F)c1 | cell-free assay, competition with immobilised ligand | 0.1 µM | remaining binding | 100% |
| F[C@@H]1CCN(c2nccc(-c3cnn4ncccc34)n2)C1 | binding | 1 µM | remaining binding | 100% |
| N#CCCc1ccc2c(c1)-c1[nH]c3ccc([N+](=O)[O-])cc3c1CC(=O)N2 | cell-free assay | 0.5 µM | remaining signal | 155% |
| COc1cc(/C=C/C(=O)CC(=O)/C=C/c2ccc(O)c(OC)c2)ccc1O | enzyme activity, inhibitor | 1 µM | activity vs control | 71% |
| CO[C@@H](C)c1c(Nc2ccc([C@H](N(C)C(=O)C3CCS(=O)(=O)CC3)C(F)(F)F)cc2)cnc2cc(Cl)nn12 | cell-free assay, competition with immobilised ligand | 1 µM | remaining binding | 88% |
| COc1cc2nccc(Oc3ccc(NC(=O)c4c5n(n(-c6ccc(F)cc6)c4=O)CCCC5)cc3)c2cc1OC | enzyme activity, inhibitor | 0.1 µM | inhibition | -19% |
| CS(=O)(=O)N1CCCC(NC(=O)[C@H](CCC2CCCCC2)NC(=O)c2ccc(CNC(=O)c3cnc4ccccn34)cc2)C1 (some centres unmarked) | cell-free assay, competition with immobilised ligand | 0.1 µM | remaining binding | 100% |
| O=C1NC(=O)c2cc(Nc3ccc(F)cc3)c(Nc3ccc(F)cc3)cc21 | cell-free assay | 0.5 µM | remaining signal | 98.1% |
